Data on one compound can be found in ChEMBL document CHEMBL3627606, “Development of Novel, CNS Penetrant Positive Allosteric Modulators for the Metabotropic Glutamate Receptor Subtype 1 (mGlu1), Based on an N-(3-Chloro-4-(1,3-dioxoisoindolin-2-yl)phenyl)-3-methylfuran-2-carboxamide Scaffold, That Potentiate Wild Type and Mutant mGlu1 Receptors Found in …” (J Med Chem, 2015).

The test system of data set [1] is Metabotropic glutamate receptor 1 (Homo sapiens), Q13255 [Y632H]. Description: Agonist activity at human mGlu1 Y632H mutant receptor expressed in HEK293 cells assessed as calcium mobilization at > 1 uM uM by Fluo-4AM dye based fluorescence analysis. The format is functional, cell-based. (A change in cytosolic calcium serves as a functional read-out for many receptors and channels.)
Sequence of Metabotropic glutamate receptor 1 (Homo sapiens), Q13255 [Y632H] (Q13255 whole entry Y632H): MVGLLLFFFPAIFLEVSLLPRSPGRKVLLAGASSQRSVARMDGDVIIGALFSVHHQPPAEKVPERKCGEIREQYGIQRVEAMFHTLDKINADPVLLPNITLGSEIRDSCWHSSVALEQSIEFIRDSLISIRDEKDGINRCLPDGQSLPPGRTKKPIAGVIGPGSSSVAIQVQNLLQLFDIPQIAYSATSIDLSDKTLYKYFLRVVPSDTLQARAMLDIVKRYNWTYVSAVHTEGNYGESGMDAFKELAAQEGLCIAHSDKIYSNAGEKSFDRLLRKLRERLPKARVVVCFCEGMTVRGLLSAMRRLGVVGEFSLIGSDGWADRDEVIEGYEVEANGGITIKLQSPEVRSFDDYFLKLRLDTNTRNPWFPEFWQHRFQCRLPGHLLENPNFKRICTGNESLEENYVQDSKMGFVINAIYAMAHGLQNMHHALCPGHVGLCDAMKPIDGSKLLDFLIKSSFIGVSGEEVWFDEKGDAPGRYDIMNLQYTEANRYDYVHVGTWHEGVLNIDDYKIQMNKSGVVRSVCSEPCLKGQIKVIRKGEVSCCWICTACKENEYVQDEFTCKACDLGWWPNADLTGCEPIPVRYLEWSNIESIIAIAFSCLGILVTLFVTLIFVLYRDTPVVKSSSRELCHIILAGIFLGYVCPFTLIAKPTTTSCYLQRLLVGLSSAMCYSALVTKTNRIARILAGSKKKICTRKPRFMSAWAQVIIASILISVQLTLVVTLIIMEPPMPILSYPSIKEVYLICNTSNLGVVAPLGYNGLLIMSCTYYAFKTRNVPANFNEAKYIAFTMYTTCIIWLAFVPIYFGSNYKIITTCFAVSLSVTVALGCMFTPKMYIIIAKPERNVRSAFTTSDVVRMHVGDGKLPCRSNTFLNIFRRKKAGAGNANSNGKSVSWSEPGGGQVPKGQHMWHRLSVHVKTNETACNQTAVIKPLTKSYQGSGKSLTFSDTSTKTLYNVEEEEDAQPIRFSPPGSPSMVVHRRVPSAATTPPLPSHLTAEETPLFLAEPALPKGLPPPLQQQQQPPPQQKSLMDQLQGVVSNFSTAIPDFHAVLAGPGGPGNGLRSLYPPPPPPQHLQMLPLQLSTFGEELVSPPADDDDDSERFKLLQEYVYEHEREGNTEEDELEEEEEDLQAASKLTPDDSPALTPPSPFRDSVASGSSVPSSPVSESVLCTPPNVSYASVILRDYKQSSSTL

The nature of data set [2]: Ratio of drug level in brain to plasma of Sprague-Dawley rat at 0.2 mg/kg, iv after 0.25 hrs by LC-MS/MS analysis. Conditions: read-out: BPR.
Data set [3] concerns the target T1, Metabotropic glutamate receptor 4 (Homo sapiens, UniProt Q14833). Description: Positive allosteric modulation of human mGlu4 receptor assessed as potentiation of glutamate-induced calcium mobiliztion by cell based assay. The format is functional. Particulars: read-out: EC50.
The target in another data set is Cytochrome P450 3A4 (Homo sapiens, UniProt P08684). Description: Inhibition of CYP3A4 in human liver microsomes by LC-MS/MS analysis. The format is ADME. (Liver microsomes are a subcellular fraction often used to study metabolism.)
Sequence of Cytochrome P450 3A4 (P08684 whole entry): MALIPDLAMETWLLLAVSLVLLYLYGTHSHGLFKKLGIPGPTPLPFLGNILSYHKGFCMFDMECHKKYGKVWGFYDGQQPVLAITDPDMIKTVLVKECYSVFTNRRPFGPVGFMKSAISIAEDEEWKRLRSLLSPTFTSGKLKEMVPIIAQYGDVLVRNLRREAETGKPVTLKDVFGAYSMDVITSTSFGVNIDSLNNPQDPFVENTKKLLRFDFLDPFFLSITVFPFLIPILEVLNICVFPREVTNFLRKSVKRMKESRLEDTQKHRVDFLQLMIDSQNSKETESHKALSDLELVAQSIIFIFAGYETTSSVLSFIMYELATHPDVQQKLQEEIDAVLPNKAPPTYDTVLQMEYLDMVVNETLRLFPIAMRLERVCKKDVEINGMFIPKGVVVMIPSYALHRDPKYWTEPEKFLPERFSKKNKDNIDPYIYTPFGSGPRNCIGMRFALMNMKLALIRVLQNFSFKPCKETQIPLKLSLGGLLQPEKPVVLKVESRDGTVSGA
The nature of data set [4]: Plasma concentration in Sprague-Dawley rat at 0.2 mg/kg, iv after 0.25 hrs by LC-MS/MS analysis.
In data set [5] the test system is Metabotropic glutamate receptor 1 (Homo sapiens), Q13255 [P1014S]. Kind of data set: Agonist activity at human mGlu1 P1014S mutant receptor expressed in HEK293 cells assessed as calcium mobilization at > 1 uM uM by Fluo-4AM dye based fluorescence analysis. The format is functional, cell-based.
Sequence of Metabotropic glutamate receptor 1 (Homo sapiens), Q13255 [P1014S] (Q13255 whole entry P1014S): as the sequence (Q13255 whole entry Y632H) above, with H632Y, P1014S counted along it
Data set [6] deals with T1, Metabotropic glutamate receptor 4. Kind of data set: Positive allosteric modulation of human mGlu4 receptor assessed as potentiation of glutamate-induced calcium mobiliztion by cell based assay relative to PHCCC.
Another data set has as its system Hippocampus. Description: Toxic epileptiform activity in C57BL/6 mouse CA3 region of hippocampus assessed as frequency of spike activity at 10 uM by electrophysiolgy method (reference value: 0.99 +/- 0.38 Hz). The format is toxicity, tissue-based. In a few lines:
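Mouse hippocampal slices with extracellular recording from the CA3 pyramidal cell body layer. Compound (10 μM) or DHPG (50 μM) was bath-applied, and the frequency of spontaneous spikes was compared with baseline. n = 6 per agent, paired t test.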

T1 sequence (Q14833 whole entry): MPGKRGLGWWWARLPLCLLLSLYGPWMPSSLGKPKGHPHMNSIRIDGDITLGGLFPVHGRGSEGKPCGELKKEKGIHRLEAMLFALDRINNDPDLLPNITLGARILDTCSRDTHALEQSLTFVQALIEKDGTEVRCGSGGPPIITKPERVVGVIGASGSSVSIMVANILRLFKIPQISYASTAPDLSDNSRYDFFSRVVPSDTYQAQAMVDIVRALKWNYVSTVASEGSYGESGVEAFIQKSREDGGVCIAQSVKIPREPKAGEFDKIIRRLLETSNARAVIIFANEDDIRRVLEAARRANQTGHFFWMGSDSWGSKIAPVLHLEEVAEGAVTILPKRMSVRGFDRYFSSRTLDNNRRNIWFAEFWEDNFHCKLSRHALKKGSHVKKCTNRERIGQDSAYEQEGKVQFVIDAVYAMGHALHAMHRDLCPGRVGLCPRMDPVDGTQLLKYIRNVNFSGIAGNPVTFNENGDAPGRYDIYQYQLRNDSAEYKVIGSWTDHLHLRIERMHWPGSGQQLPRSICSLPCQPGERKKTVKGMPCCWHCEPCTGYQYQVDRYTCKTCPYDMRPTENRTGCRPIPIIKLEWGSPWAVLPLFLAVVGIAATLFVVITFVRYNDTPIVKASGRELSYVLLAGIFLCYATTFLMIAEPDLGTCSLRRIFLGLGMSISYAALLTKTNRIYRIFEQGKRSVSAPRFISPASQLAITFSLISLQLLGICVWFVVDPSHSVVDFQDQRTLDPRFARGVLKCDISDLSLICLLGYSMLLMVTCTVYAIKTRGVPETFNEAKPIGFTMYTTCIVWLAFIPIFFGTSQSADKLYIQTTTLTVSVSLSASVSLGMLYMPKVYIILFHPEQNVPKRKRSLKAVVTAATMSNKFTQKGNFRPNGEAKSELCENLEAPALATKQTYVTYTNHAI

The term EC50 denotes the concentration at which the effect is half-maximal. One may read the IC50 as the point on the concentration scale where inhibition reaches its midpoint. For `Cc1ccoc1C(=O)Nc1ccc(N2C(=O)c3cccc(F)c3C2=O)c(Cl)c1`, the Activity in data set [1] turned out to be 40%; in data set [5], 40%; in the data set on Hippocampus, 1.16 Hz. Further, in data set [2], the Kp at 0.25 h worked out at 1.02. For the same compound, in data set [3], the EC50 stood at 1.11 µM. On Cytochrome P450 3A4, this compound gave an IC50 of over 30 µM. In data set [4], this compound had a concentration at 0.25 h of 0.2 µg/mL. For the same compound, in data set [6], the %max is 122%.
